Only some compounds are listed: those with a hit (about 1.9% of all), similar ones and a draw of the others.
Tb MetRS inh: T. brucei MetRS inhibitors, primary screen, biochemical, luminescence. purified T. brucei MetRS, ATP depletion, Kinase-Glo luminescence. 0.4% of 360,000 active. methionyl-tRNA synthetase (Trypanosoma brucei brucei). inhibition, % at 11.9 µM;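 active means inhibition above a per-plate cutoff of the control wells' mean inhibition plus 3 SD, cut at about 5.5% in these data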
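Dosing: 11.9 µM single point; system: parasite MetRS enzyme; technique: luminescence of leftover ATP; times: 15 min enzyme-compound preincubation, 2 h reaction, 10 min detection, 25 °C; replicates: each compound tested once; read-out basis: percent inhibition relative to median high and low control wells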
DAGLB inh: DAGLB lipase inhibitors, primary screen, biochemical, fluorescence, HTS | Diacylglycerol lipase-beta (Homo sapiens), Q8NCG7 | HEK293T DAGLB membrane lysate, EnzChek fluorogenic substrate | inhibition, % at 5.17 µM | 0.059% of 340,000 active; in the data active means inhibition above about 34%
HGIII-sPLA2 inh: human group III sPLA2 inhibitors, primary screen, biochemical, QFRET, BODIPY PC-A2 liposome substrate. QFRET BODIPY PC-A2 liposome hydrolysis, fluorescence. inhibition, % at 12.2 µM. 0.56% of 370,000 active. AID 743126, 2013;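 active means inhibition above mean plus 3 SD of compounds lying within the high and low control bounds, cut at about 19% in these data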
PLCg1 inh: PLC-gamma1 enzyme inhibitors, primary screen, biochemical, fluorescence, purified enzyme; fluorogenic substrate; inhibition, % at 12.2 µM; 0.84% of 370,000 active; AID 720700, 2013
PLCb3 inh: human PLC-beta3 inhibitors, primary screen, biochemical, fluorescence; 0.18% of 370,000 active; Purified PLC-beta3, fluorogenic substrate; inhibition, % at 12.2 µM; in the data active means inhibition above about 11%
Target sequence (Q01970 whole entry, looked up): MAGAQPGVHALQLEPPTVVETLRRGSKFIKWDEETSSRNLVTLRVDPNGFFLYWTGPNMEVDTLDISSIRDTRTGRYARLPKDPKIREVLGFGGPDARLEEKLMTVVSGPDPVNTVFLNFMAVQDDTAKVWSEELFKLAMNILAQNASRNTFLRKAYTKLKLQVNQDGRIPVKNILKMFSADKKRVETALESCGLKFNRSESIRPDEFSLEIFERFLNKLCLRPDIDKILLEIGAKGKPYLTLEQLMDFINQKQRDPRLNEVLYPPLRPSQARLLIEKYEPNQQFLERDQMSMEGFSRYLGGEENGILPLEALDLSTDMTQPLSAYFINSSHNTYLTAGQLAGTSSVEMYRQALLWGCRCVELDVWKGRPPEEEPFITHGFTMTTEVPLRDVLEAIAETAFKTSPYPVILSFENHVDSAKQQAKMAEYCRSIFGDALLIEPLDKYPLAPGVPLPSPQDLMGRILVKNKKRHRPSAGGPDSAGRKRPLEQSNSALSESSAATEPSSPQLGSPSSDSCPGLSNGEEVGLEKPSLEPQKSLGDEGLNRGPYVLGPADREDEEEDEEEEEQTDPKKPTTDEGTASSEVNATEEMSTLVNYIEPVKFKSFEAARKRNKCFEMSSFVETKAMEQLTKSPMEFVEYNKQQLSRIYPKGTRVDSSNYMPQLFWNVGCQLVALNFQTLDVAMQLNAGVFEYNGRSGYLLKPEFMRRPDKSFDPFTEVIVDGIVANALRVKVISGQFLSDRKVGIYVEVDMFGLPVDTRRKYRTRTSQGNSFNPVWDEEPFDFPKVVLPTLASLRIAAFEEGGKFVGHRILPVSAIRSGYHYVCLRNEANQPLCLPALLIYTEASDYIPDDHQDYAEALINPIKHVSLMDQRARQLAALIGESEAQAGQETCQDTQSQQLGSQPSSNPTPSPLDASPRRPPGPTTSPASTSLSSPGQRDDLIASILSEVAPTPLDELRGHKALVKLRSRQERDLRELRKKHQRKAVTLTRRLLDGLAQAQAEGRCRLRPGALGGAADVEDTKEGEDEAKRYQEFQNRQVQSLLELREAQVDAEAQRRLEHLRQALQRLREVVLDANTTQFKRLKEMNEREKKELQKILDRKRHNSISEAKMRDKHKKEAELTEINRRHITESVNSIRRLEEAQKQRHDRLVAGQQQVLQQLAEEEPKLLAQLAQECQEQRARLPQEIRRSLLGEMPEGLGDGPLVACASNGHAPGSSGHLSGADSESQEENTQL
PLCgamma1 ctr: PLC-gamma1 enzyme inhibitors, counter-screen for PLC-beta3 inhibitor project, biochemical, fluorescence; shares compounds with PLCg1 inh; purified PLC-gamma1, fluorogenic substrate; inhibition, % at 12.3 µM; 3.1% of 3,300 active
PLCb3 confirm: PLC-beta3 inhibitor confirmation, biochemical, fluorescence, purified enzyme; shares compounds with PLCg1 inh; fluorogenic substrate fluorescence; inhibition, % at 12.3 µM; 1% of 3,300 active; in the data active means inhibition above about 11%
Of the large screens only hits and unclear results are named; the others gave an inactive call (follow-up assays come after a bar, where shown). Unless noted, no stated cut-off is given here; in the data, active means inhibition above about 9.5%; inactive means the rest.

O=C(Cc1ccccc1Cl)Nc1cccc(S(=O)(=O)N2CCOCC2)c1	PLCg1 inh 9.9 | PLCgamma1 ctr inactive | PLCb3 confirm inactive
CCOC(=O)CSc1cc(=O)n(CC)c2ccccc12	PLCg1 inh 10.1 | PLCgamma1 ctr inactive | PLCb3 confirm inactive
Cc1ccc(O)c(C(=O)c2cnc3c(c2)COc2ccccc2-3)c1	PLCg1 inh 14.2 | PLCgamma1 ctr inactive | PLCb3 confirm inactive
Cc1ccc(NC(=S)NNC(=O)Nc2ccccc2)cc1	none
CC(C)CN(CC(C)C)C(=O)c1ccc2c(c1)NC(=O)C(C)(C)O2	none (no result: Tb MetRS inh, DAGLB inh)
Cn1cccc1C(=O)Nc1nc(-c2ccccn2)cs1	none
O=C(c1ccc(Cl)cc1[N+](=O)[O-])N1CCN(c2ccccn2)CC1	PLCb3 inh 11.9 | PLCgamma1 ctr inactive | PLCb3 confirm inactive
COc1ccccc1NC(=O)Nc1ccc2c(c1)OCCO2	PLCb3 inh 12 | PLCgamma1 ctr inactive | PLCb3 confirm inactive
C=CC[C@@H](CC(=O)N(CCO)Cc1ccccc1)C(=O)N[C@@H](C)COC(=O)[C@@H](CC=C)CC(=O)OC(C)(C)C	PLCg1 inh 11 | PLCgamma1 ctr inactive | PLCb3 confirm inactive
NC(=O)NC(=O)CN1C(=O)NC(c2ccccc2)(c2ccccc2)C1=O	PLCg1 inh 10.8 | PLCgamma1 ctr inactive | PLCb3 confirm inactive
O=C(COc1ncnc2ccccc12)NC1CCS(=O)(=O)C1 (stereo not given)	PLCg1 inh 10 | PLCgamma1 ctr inactive | PLCb3 confirm inactive
Cc1nc(SCC(=O)Nc2cccc(S(=O)(=O)N3CCOCC3)c2)nc(C)c1C	PLCg1 inh 13.6 | PLCgamma1 ctr inactive | PLCb3 confirm inactive
CC(C)(C)OC(=O)N1CCC(N[C@@H](Cc2c[nH]c3ccccc23)C(=O)NCC(c2ccccc2)c2ccccc2)(C(=O)NC2CCCCC2)CC1	none (no result: Tb MetRS inh, DAGLB inh)
COc1ccc(OC)c(S(=O)(=O)N(CCc2ccc(OC)c(OC)c2)Cc2cccs2)c1	none (no result: Tb MetRS inh, DAGLB inh)
CCCCC(=O)Nc1ccc(C)c(O)c1	PLCg1 inh 9.6, PLCb3 inh 11.0 | PLCgamma1 ctr inactive | PLCb3 confirm inactive
Cc1cc2nc(CCN(Cc3cccnc3)C(=S)Nc3ccc(F)cc3)[nH]c2cc1C	PLCg1 inh 12.1 | PLCgamma1 ctr inactive | PLCb3 confirm inactive
COc1ccc(C(=O)NC(C(=O)NCC2CCCO2)C(C)C)cc1 (stereo not given)	PLCg1 inh 10.2 | PLCgamma1 ctr inactive | PLCb3 confirm inactive
CCOc1ccc2nc(C)cc(Nc3cccc([N+](=O)[O-])c3)c2c1	PLCg1 inh 11 | PLCgamma1 ctr inactive | PLCb3 confirm inactive
CC(C)CN1C(=O)C[C@]2(C(=O)N(C)c3ccc(NS(=O)(=O)C4CCCCC4)cc32)C1c1ccccc1 (stereo not given in full)	none (no result: Tb MetRS inh, DAGLB inh)
c1ccc(CCCNc2ncnc3nc[nH]c23)cc1	none
Cc1ncc([N+](=O)[O-])n1CC(=O)N/N=C/c1ccccc1F	PLCb3 inh 11.1 | PLCgamma1 ctr inactive | PLCb3 confirm inactive
COc1ccc(-n2c(COc3ccccc3)nnc2SCc2nc3ccccc3[nH]2)cc1	none (no result: Tb MetRS inh, DAGLB inh)
Cc1c(C)n(Cc2ccc(-c3ccccc3C(=O)O)cc2)c2ccc(C(=O)N[C@@H](C)c3ccc(Br)cc3)cc12	none (no result: Tb MetRS inh, DAGLB inh)
NC1=NC2(CCN(Cc3ccccc3)CC2)n2c(nc3ccccc32)N1	PLCg1 inh 11.6 | PLCgamma1 ctr inactive | PLCb3 confirm inactive
CC1=NN(c2ccccc2)C(=O)/C1=C/c1cccs1	PLCg1 inh 25, PLCb3 inh 16 | PLCgamma1 ctr inactive | PLCb3 confirm inactive
COc1ccc(OCC(=O)Nc2ccc(S(=O)(=O)N3CCOCC3)cc2)cc1	none
COC(=O)[C@]12C[C@H](CC(=O)NCC34CC5CC(CC(C5)C3)C4)C(=O)N(Cc3ccc4c(c3)OCO4)C1=C[C@H](C(C)(C)C)O[C@@H]2C	none (no result: Tb MetRS inh, DAGLB inh)
O=C(CSc1ncnc2c1oc1ccccc12)Nc1nc2ccccc2s1	PLCg1 inh 9.6 | PLCgamma1 ctr inactive | PLCb3 confirm inactive
COc1cc(/C=N/NC(=O)c2ccc(C)nc2)cc([N+](=O)[O-])c1O	PLCg1 inh 9.9 | PLCgamma1 ctr inactive | PLCb3 confirm inactive
O=C(CNC(=O)c1ccccc1)NCC(=O)OCC(=O)c1ccc(F)cc1	none
C=CCNc1cccc2c1S(=O)(=O)N[C@@H](CC(C)C)CO2	none (no result: Tb MetRS inh, DAGLB inh)
CC12CCC(C(=O)Nc3ccccc3N3CCOCC3)(CC1=O)C2(C)C (stereo not given)	PLCg1 inh 9.5 | PLCgamma1 ctr inactive | PLCb3 confirm inactive
CC(=O)Nc1sc2c(c1-c1nc3ccccc3s1)CCN(C(C)C)CC2	none (no result: Tb MetRS inh, DAGLB inh)
N#Cc1ccc(Cn2nnc(-c3ccc(N4CCOCC4)cc3)n2)cc1	none (no result: Tb MetRS inh, DAGLB inh)
CCCCN1CNC(=S)N(c2ccccc2OCC)C1	PLCg1 inh 11 | PLCgamma1 ctr inactive | PLCb3 confirm inactive
CC(C)C[C@H](NC1(C(=O)NC2CCCCC2)CCN(C)CC1)C(=O)NCC(c1ccccc1)c1ccccc1	none (no result: Tb MetRS inh, DAGLB inh)
COc1cccc(NC(=O)n2ncc3c(C)cccc32)c1	PLCg1 inh 10.4 | PLCgamma1 ctr inactive | PLCb3 confirm inactive
Cc1ccccc1S(=O)(=O)N(C)C[C@@H]1OCc2cn(nn2)CCCC(=O)N([C@@H](C)CO)C[C@H]1C	none (no result: Tb MetRS inh, DAGLB inh)
O=C(Cn1nc(CNc2ccc(Cl)cc2)[n+]2c1CCCCC2)c1ccc(Br)cc1	none
COc1ccc(-c2ccccc2C2Cc3nnccc3CN2)cc1 (stereo not given)	none (no result: Tb MetRS inh, DAGLB inh)
CC(C)CNS(=O)(=O)c1ccc(CCC(=O)N2CCN(c3ccc(F)cc3)CC2)cc1	none
COc1ccc2nc(NN=Cc3cccc(C)n3)cc(C)c2c1	none (no result: Tb MetRS inh, DAGLB inh)
O=C(c1cccc(S(=O)(=O)N2CCOCC2)c1)N(CCO)Cc1ccccc1	PLCg1 inh 10.2 | PLCgamma1 ctr inactive | PLCb3 confirm inactive
Cc1ccccc1NC(=O)OC1CC2CC1[C@H]1CCCCN1[C@H]2Cc1ccccc1 (stereo not given in full)	none (no result: Tb MetRS inh, DAGLB inh)
COc1ccccc1N1CCN(C(c2cccs2)c2nnnn2C2CCCC2)CC1 (stereo not given)	PLCg1 inh 9.9 | PLCgamma1 ctr inactive | PLCb3 confirm inactive
CC(=C\C=O)/C(C)=C/CC[C@@H]1O[C@@H]2C[C@@H]3O[C@](C)(C[C@H]4C[C@H](O)[C@@H]5O[C@@H]6C[C@H](O)[C@@H](C)O[C@@]6(C)CC[C@H]5O4)[C@@H](O)CC[C@@]3(C)O[C@H]2[C@@H](O)[C@@H]1C	none (no result: Tb MetRS inh, DAGLB inh)
